Screening data deposited in PubChem BioAssay by several laboratories.
An excerpt weighted towards active compounds, which were near 1.2% of everything screened.
A3A deaminase: human APOBEC3A DNA deaminase inhibition | recombinant A3A, FAM/TAMRA ssDNA deamination fluorescence | inhibition, % at 20 µM | hit rate 0.41% among 330,000 | AID 493011;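 active means at least 40% inhibition at 20 µM here, with at most 30% in a related deaminase screen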
Target sequence (P31941 whole entry, looked up): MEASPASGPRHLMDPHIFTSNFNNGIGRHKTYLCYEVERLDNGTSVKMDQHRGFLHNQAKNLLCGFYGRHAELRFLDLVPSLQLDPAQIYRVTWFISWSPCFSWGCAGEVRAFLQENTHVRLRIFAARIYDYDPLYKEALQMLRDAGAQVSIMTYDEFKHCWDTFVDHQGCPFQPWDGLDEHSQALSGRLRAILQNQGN
FN deposit inh: fibronectin deposition inhibition; inhibition, % at 12.6 µM; AH1F fibroblasts, Alexa488-fibronectin deposition fluorescence, overnight; hit rate 0.086% among 350,000;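 active means mean inhibition across replicates of 30% or more, regardless of how many single replicates reach that level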
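Schedule: 1 h cell adhesion before compound, then overnight fibronectin incubation; test system: AH1F fibroblast monolayer depositing Alexa488-labelled fibronectin into matrix; quantity: 10000 AH1F cells per well; probe or stimulus: fluorescent fibronectin at 24 nM final; signal: fluorescence, ex 485 nm, em 525 nm; evaluation: percent inhibition as loss of matrix-bound fibronectin fluorescence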
ABHD5 PLIN5 PPI: inhibitors of human ABHD5-perilipin-5 interaction | Q00G26+Q8WTS1 | Split G. princeps luciferase complementation, luminescence, 4 h | inhibition, % at 4 µM | hit rate 0.78% among 360,000 | AID 602281;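 active means inhibition above the mean inhibition across every tested compound plus 3 SD, cut at about 22% in these data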
APOBEC3G inh: inhibitors of human APOBEC3G DNA deaminase; recombinant A3G, ssDNA deamination FAM/TAMRA fluorescence; inhibition, % at 20 µM; hit rate 0.28% among 330,000; Q9HC16;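 active means inhibition of at least 40% at 20 µM, with no more than 30% in the related APOBEC3A deaminase screen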
APOBEC3G confirm: APOBEC3G (human) deaminase inhibition, confirmed; shares compounds with APOBEC3G inh; recombinant A3G ssDNA deaminase, UDG/FAM-TAMRA fluorescence; inhibition, % at 20 µM; hit rate 72% among 890; AID 493152;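 active means inhibition reaching a set limit in any replicate at 20 µM, the limit being 80% of the first screen's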
UDG ctr A3G: counter-screen for APOBEC3G inhibitors: E. coli UDG. 710 tested, under 10 active. inhibition, % at 20 µM. shares compounds with APOBEC3G inh. UDG counterscreen, FAM/TAMRA oligo fluorescence;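 active means compounds giving 40% or more inhibition at 20 µM in any one of the three replicates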;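 further: inhibitors lower the FAM signal released by uracil excision and alkaline cleavage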
Target sequence (P12295 whole entry, looked up): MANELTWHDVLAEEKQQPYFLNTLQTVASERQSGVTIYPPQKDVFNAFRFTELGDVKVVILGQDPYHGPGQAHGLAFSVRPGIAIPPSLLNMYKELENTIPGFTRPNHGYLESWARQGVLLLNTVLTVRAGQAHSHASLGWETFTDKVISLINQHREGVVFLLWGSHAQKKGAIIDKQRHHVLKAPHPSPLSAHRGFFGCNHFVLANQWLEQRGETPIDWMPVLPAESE
Numbers stand for hits; 0 = inactive; - = no result given.

SMILES	A3A deaminase	FN deposit inh	ABHD5 PLIN5 PPI	APOBEC3G inh	APOBEC3G confirm	UDG ctr A3G
C[C@@H]1CN([C@@H](C)CO)C(=O)c2c(c3ccccc3n2C)-c2ccccc2CO[C@H]1CN(C)Cc1ccccc1C(F)(F)F	-	0	-	-	-	-
CCOCCCn1c(=O)c2ccccc2n2c(=S)[nH]nc12	0	0	0	42.5	62.2	0
COCC(=O)Nc1ccc2c(c1)OC[C@H](C)N(Cc1cccnc1)C[C@@H](C)[C@H](OC)CN(C)C2=O	-	0	-	-	-	-
Cc1cccc(-n2ccnc2SCC(=O)Nc2nnc(C)s2)c1	0	0	0	49	0	0
COc1ccc(C2CC(c3ccc(C)o3)=NN2C(C)=O)cc1 (configuration not stated)	0	0	0	0	-	-
CC(C)CSc1n[nH]c(=S)s1	0	0	0	42.1	90.5	0
O=C(C[C@H]1CC[C@H]2[C@@H](COC[C@H](O)CN2S(=O)(=O)c2ccc(Cl)cc2)O1)NCCN1CCCCC1	-	0	-	-	-	-
C=CCn1c(CSc2nc3ccccc3s2)n[nH]c1=S	0	-	0	44.6	74.5	0
CCCC(=O)Nc1sc(Cc2ccccc2)c(C)c1C(N)=O	0	0	0	0	-	-
CCCOC(=O)c1c(NC(=O)C2CCCO2)sc(C(=O)OC)c1C (configuration not stated)	0	0	0	41.4	47.8	0
C=C(C)Cn1c(-c2cccc([N+](=O)[O-])c2)n[nH]c1=S	0	-	0	44.1	74.7	0
CCN1CCN(c2ccc(S(=O)(=O)N3CCCCC3)cc2NC(=O)c2cccc(F)c2)CC1	0	0	0	0	-	-
COc1ccc(CCn2c(C)ccc2C)cc1OC	0	-	-	0	-	-
COc1ccccc1C(=O)Nc1ccc2c(c1)OC[C@H](C)N(C)C[C@H](C)[C@H](OC)CN(C)C2=O	-	0	-	-	-	-
S=c1[nH]nc(-c2ccco2)n1C1CCCCC1	0	0	0	44	84	0
Cc1ccc(COc2ccc(/C=N/O)cc2)cc1	0	0	0	0	-	-
C[C@@H](NC(=O)C[C@@H]1CC[C@H]2[C@@H](COC[C@@H](O)CN2C(=O)Nc2cccc(Cl)c2)O1)c1ccccc1	-	0	-	-	-	-
C=C(C)C(=O)Nc1cccc(C2=NOC3(C2)C[C@@H](C(N)=O)N(C(=O)CCCCC)C3)c1 (some centres not stated)	0	0	-	86.3	93.7	0
COC(C/C=C\C(=O)COCc1ccccc1)OC	0	-	-	0	-	-
COc1ccc(/C=C/C(=O)c2ccccc2)c(OC)c1	0	0	0	0	-	-
COC(=O)c1c(-c2ccc(C(C)(C)C)cc2)csc1NC(=O)C1C2CCC(O2)C1C(=O)O (configuration not stated)	0	0	0	58.2	23.8	0
COc1cccc(OCc2cc(/C=N/NC(=O)c3ccn[nH]3)ccc2OC)c1	0	-	0	45.6	0	-
O=C1CCC(C(=O)Nc2cccc(S(=O)(=O)Nc3ccccc3F)c2)=NN1	0	0	0	73	63	0
CCOC(=O)c1cc(C)[nH]c(=S)c1C#N	0	-	0	63.4	81.8	0
CCCCCCNC(=O)N[C@H](C(=O)NCCC[C@H]1CN2C(=NC[C@H]2C)N1CCC(c1ccccc1)c1ccccc1)C(C)O (some centres not stated)	0	-	-	78.0	72.5	-
SMILES	A3A deaminase	FN deposit inh	ABHD5 PLIN5 PPI	APOBEC3G inh	APOBEC3G confirm	UDG ctr A3G
O=C(C[C@@H]1CC[C@H]2[C@@H](COC[C@@H](O)CN2Cc2nccs2)O1)NCc1ccccc1	-	0	-	-	-	-
CCOC(=O)c1ccc(NC(=O)CSc2nccn2C)cc1	0	-	0	0	-	-
CCCCCc1ccc(-c2ccc(/C=C/C(=O)O)cc2)nc1	0	0	0	88.8	0	-
Cc1ccc2nc(-c3ccco3)c(Cc3ccsc3)n2c1	-	0	-	-	-	-
Cc1ccc(S(=O)(=O)Nc2ccc3c(c2)C(=O)N([C@H](C)CO)C[C@@H](C)[C@@H](CN(C)Cc2ccc(C(F)(F)F)cc2)OCCCC[C@H](C)O3)cc1	-	0	-	-	-	-
C=C(C)C(=O)Nc1cccc(C2=NOC3(C2)C[C@@H](C(N)=O)N(C(=O)c2ccc(OC)cc2)C3)c1 (some centres not stated)	0	-	0	80.5	99.6	-
COc1cccc(-n2nc(C(N)=O)c(O)cc2=O)c1	0	0	0	0	-	-
S=c1[nH]nc(-c2cc(-c3ccccc3)n[nH]2)n1/N=C/c1cccc(Cl)c1	0	0	0	53	0	0
Clc1ccc(OCCCNCc2ccccc2)c(Br)c1	0	0	0	0	-	-
COc1ccc(OC)c(C2CC(=O)N3CN(c4ccccc4F)CSC3=C2C#N)c1 (configuration not stated)	0	0	0	66.7	0	0
